In brackets after ≈: the same amount, converted by molar mass.
Experiments:
Fusarium graminearum [1] = assay: Antimicrobial activity against Gibberella zeae at 50 ug/mL by mycelium growth rate method; assay type: functional
How it was run: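 Mycelium growth rate assay with anthranilamide and fenpiclonil as controls. Once mycelia had grown completely, the mycelial diameter was measured and the inhibition rate was calculated from it by formula.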

Fusarium [2] = assay: Antimicrobial activity against Fusarium […] at 50 ug/mL by mycelium growth rate method; assay type: functional
How it was run: (§1)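 Mycelium growth-rate assay with anthranilamide and fenpiclonil as controls. Colony diameter is measured once the mycelia have grown completely, and the inhibition rate is calculated from the diameters by formula.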

[3] = tested on: Botryosphaeria berengeriana; assay: Antimicrobial activity against Physalospora piricola at 50 ug/mL by mycelium growth rate method; assay type: functional; how it was run: as §1
Mycosphaerella arachidis [4] = assay: Antimicrobial activity against Cercospora arachidicola at 50 ug/mL by mycelium growth rate method; assay type: functional; how it was run: as §1
Alternaria solani [5] = assay: Antimicrobial activity against Alternaria solani at 50 ug/mL by mycelium growth rate method; assay type: functional; how it was run: as §1
Fusarium graminearum [6] = assay: Antimicrobial activity against Gibberella zeae by mycelium growth rate method; assay type: functional, organism-based
Alternaria solani [7] = assay: Antimicrobial activity against Alternaria solani by mycelium growth rate method; assay type: functional, organism-based; how it was run: as §1
[8] = tested on: Botryosphaeria berengeriana; assay: Antimicrobial activity against Physalospora piricola by mycelium growth rate method; assay type: functional, organism-based; how it was run: as §1
Mycosphaerella arachidis [9] = assay: Antimicrobial activity against Cercospora arachidicola by mycelium growth rate method; assay type: functional, organism-based; how it was run: as §1
Fusarium [10] = assay: Antimicrobial activity against Fusarium […] by mycelium growth rate method; assay type: functional, organism-based; how it was run: as §1

| SMILES | inhibition at 50 µg/mL (Fusarium graminearum [1]) | inhibition at 50 µg/mL (Fusarium [2]) | inhibition at 50 µg/mL [3] | inhibition at 50 µg/mL (Mycosphaerella arachidis [4]) | inhibition at 50 µg/mL (Alternaria solani [5]) | EC50 (Fusarium graminearum [6]) | EC50 (Alternaria solani [7]) | EC50 [8] | EC50 (Mycosphaerella arachidis [9]) | EC50 (Fusarium [10]) |
| --- | --- | --- | --- | --- | --- | --- | --- | --- | --- | --- |
| O=C(NOCc1ccc(Br)cc1)c1cc(Br)c(Br)[nH]1 | 2.9% | 4.8% | 33.3% | 50% | 31.6% |  |  |  |  |  |
| O=C(NOCc1ccccc1F)c1cc(Br)c(Br)[nH]1 | 18.2% | 41.2% | 27.3% | 50.3% | 76.2% |  |  |  |  |  |
| C#CCOc1ccc(CONC(=O)c2ccc[nH]2)cc1OC | 9.1% | 16.7% | 100% | 20% | 35.3% | > 50 µg/mL | > 50 µg/mL | 4.5 µg/mL (≈ 15 µM) | > 50 µg/mL | > 50 µg/mL |
| O=C(NOCc1ccc([N+](=O)[O-])cc1)c1cc(Br)c(Br)[nH]1 | 13% | 17.6% | 16.7% | 18.8% | 26.7% |  |  |  |  |  |
| C#CCOc1ccc(CONC(=O)c2cc(Br)c(Br)[nH]2)cc1OC | 8.7% | 47.1% | 90% | 56.3% | 64.9% | > 50 µg/mL | 20 µg/mL (≈ 43.7 µM) | 9.78 µg/mL (≈ 21.3 µM) | 24.4 µg/mL (≈ 53.2 µM) | > 50 µg/mL |
| O=C(NOCc1cccc(F)c1)c1cc(Br)c(Br)[nH]1 | 4.5% | 40.8% | 40.9% | 54% | 61.9% |  |  |  |  |  |
| O=C(NOCc1ccc(F)cc1)c1ccc[nH]1 | 7% | 0% | 6.2% | 12% | 0% |  |  |  |  |  |
| CO/C=C(/C(=O)OC)c1ccccc1CONC(=O)c1cc(Cl)c(Cl)[nH]1 | 21.1% | 8.3% | 24.7% | 40% | 42.3% |  |  |  |  |  |
| C#CCOc1ccc(CON(C)C(=O)c2cccn2C)cc1OC | 20% | 31.6% | 6% | 7.7% | 16.7% |  |  |  |  |  |
| O=C(NOCc1ccc(F)cc1)c1[nH]c(Br)c(Br)c1Br | 15.5% | 8.3% | 18.5% | 28% | 19.2% |  |  |  |  |  |
| C#CCOc1ccc(CONC(=O)c2cc(Cl)c(Cl)[nH]2)cc1OC | 21.1% | 0% | 6.2% | 44% | 42.3% |  |  |  |  |  |
| O=C(NOCc1ccc(Cl)cc1Cl)c1cc(Br)c(Br)[nH]1 | 11.8% | 33.3% | 33.3% | 35.7% | 21.1% |  |  |  |  |  |
| N#Cc1ccccc1CONC(=O)c1cc(Br)c(Br)[nH]1 | 14.7% | 14% | 14.8% | 14.3% | 10.5% |  |  |  |  |  |
| O=C(NOCc1ccccc1)c1cc(Br)c(Br)[nH]1 | 9.1% | 40% | 40.9% | 53.3% | 66.7% |  |  |  |  |  |
| O=C(NOCc1ccc(F)cc1)c1cc(Br)c(Br)[nH]1 | 21.7% | 58% | 55.1% | 62.5% | 66.5% |  |  |  |  |  |
| C#CCOc1ccc(CON(C)C(=O)c2ccc[nH]2)cc1OC | 0% | 31.6% | 5.8% | 19.2% | 13.3% |  |  |  |  |  |

| SMILES | inhibition at 50 µg/mL (Fusarium graminearum [1]) | inhibition at 50 µg/mL (Fusarium [2]) | inhibition at 50 µg/mL [3] | inhibition at 50 µg/mL (Mycosphaerella arachidis [4]) | inhibition at 50 µg/mL (Alternaria solani [5]) | EC50 (Fusarium graminearum [6]) | EC50 (Alternaria solani [7]) | EC50 [8] | EC50 (Mycosphaerella arachidis [9]) | EC50 (Fusarium [10]) |
| --- | --- | --- | --- | --- | --- | --- | --- | --- | --- | --- |
| N#Cc1ccc(CONC(=O)c2cc(Br)c(Br)[nH]2)cc1 | 20.6% | 19% | 48.1% | 35% | 31.6% |  |  |  |  |  |
| N#Cc1cccc(CONC(=O)c2cc(Br)c(Br)[nH]2)c1 | 8.8% | 18% | 25.3% | 35.7% | 21.1% |  |  |  |  |  |
| CO/C=C(/C(=O)OC)c1ccccc1CONC(=O)c1cc(Br)c(Br)[nH]1 | 0% | 6.7% | 13.6% | 26.7% | 52.4% |  |  |  |  |  |
| O=C(NOCc1ccc(Cl)nc1)c1cc(Br)c(Br)[nH]1 | 0% | 23.8% | 37% | 28.6% | 5.3% |  |  |  |  |  |
| O=C(NOCc1cccc(Cl)c1)c1cc(Br)c(Br)[nH]1 | 17.4% | 47% | 38.9% | 80% | 66.7% |  |  |  |  |  |
| CO/C=C(/C(=O)OC)c1ccccc1CONC(=O)c1ccc[nH]1 | 8.5% | 0% | 16.1% | 13.3% | 0% |  |  |  |  |  |
| CO/C=C(/C(=O)OC)c1ccccc1CONC(=O)c1[nH]c(Br)c(Br)c1Br | 13.6% | 27.8% | 25% | 26.7% | 5.9% |  |  |  |  |  |
| O=C(NOCc1ccc(F)cc1)c1cc(Cl)c(Cl)[nH]1 | 19.5% | 22.2% | 18.5% | 16% | 30.8% |  |  |  |  |  |
| C#CCOc1ccc(CONC(=O)c2[nH]c(Br)c(Br)c2Br)cc1OC | 9.1% | 22.2% | 25.8% | 33.3% | 11.8% |  |  |  |  |  |
| O=C(NOCc1ccccc1Cl)c1cc(Br)c(Br)[nH]1 | 13.6% | 0% | 13.4% | 20% | 19% |  |  |  |  |  |
| N#Cc1c[nH]cc1-c1cccc(Cl)c1Cl [FENPICLONIL] | 100% | 18% | 100% | 100% | 100% | 1.71 µg/mL (≈ 7.21 µM) | 0.55 µg/mL (≈ 2.32 µM) | 0.8 µg/mL (≈ 3.37 µM) | 0.38 µg/mL (≈ 1.6 µM) | > 50 µg/mL |
| O=C(NOCc1ccc(Cl)c(Cl)c1)c1cc(Br)c(Br)[nH]1 | 17.4% | 23.5% | 27.8% | 43.8% | 40% |  |  |  |  |  |
| COc1ccc(CONC(=O)c2cc(Br)c(Br)[nH]2)cc1OC | 4.6% | 41.2% | 50% | 60% | 73.3% |  |  |  |  |  |
| NC(=O)c1ccccc1N [ANTHRANILAMIDE] | 38% | 27.8% | 43.2% | 52% | 42.3% |  |  |  |  |  |
| O=C(NOCc1ccc2c(c1)OCO2)c1cc(Br)c(Br)[nH]1 | 14.7% | 23.8% | 18.5% | 75% | 31.6% |  |  |  |  |  |

Source: ChEMBL document CHEMBL1770104, “Design, synthesis and antifungal activities of novel pyrrole alkaloid analogs” (Eur J Med Chem, 2011)
